ChEMBL document CHEMBL1151746, “Antitumor agents 6. Synthesis, structure-activity relationships, and biological evaluation of spiro[imidazolidine-4,3'-thieno[2,3-g]quinoline]-tetraones and spiro[thieno[2,3-g]quinoline-3,5'-[1,2,4]triazinane]-tetraones with potent antiproliferative activity” (J Med Chem, 2008)

Experiments:
ACHN = test: Antiproliferative activity against human ACHN cells after 96 hrs by MTT assay; type: functional, cell-based
Outline: (§1)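 Solid-tumor cells in their specific media with 10% FCS were seeded at 5 × 10⁴ cells/mL and left to adhere 16 h. Serially diluted compound was then added (DMSO solution at 200 µM, diluted in medium). MTT viability was read 4 days later. IC50 came from linear regression against untreated controls, which grew at least three rounds, as the mean of three independent determinations.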

MT4 = test: Antiproliferative activity against human MT4 cells after 96 hrs by MTT assay; type: functional, cell-based
Outline: (§2)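 Exponentially growing cells in RPMI 1640 with 10% FCS were resuspended at 1 × 10⁵ cells/mL in RPMI containing serial dilutions of compound (DMSO solution at 200 µM, diluted in medium). After 96 h at 37 °C, viability was read by MTT. Growth was taken as % of untreated controls, which grew at least three rounds. IC50 came from linear regression, as the mean of three independent determinations.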

HeLa = test: Antiproliferative activity against human HeLa cells after 96 hrs by MTT assay; type: functional, cell-based; outline: as §1
CCRF-CEM = test: Antiproliferative activity against human CCRF-CEM cells after 96 hrs by MTT assay; type: functional, cell-based; outline: as §2
HT-29 = test: Antiproliferative activity against human HT-29 cells after 96 hrs by MTT assay; type: functional, cell-based; outline: as §1
XF498 = test: Antiproliferative activity against human XF498 cells after 96 hrs by MTT assay; type: functional, cell-based; conditions: XF498, 96 h; outline: as §1
MCF7 = test: Antiproliferative activity against human MCF7 cells after 96 hrs by MTT assay; type: functional, cell-based; conditions: MCF7, 96 h; outline: as §1
SF-268 = test: Antiproliferative activity against human SF-268 cells after 96 hrs by MTT assay; type: functional, cell-based; conditions: SF-268, 96 h; outline: as §1
CCRF-SB = test: Antiproliferative activity against human CCRF-SB cells after 96 hrs by MTT assay; type: functional, cell-based; outline: as §2
MRC5 = test: Antiproliferative activity against human MRC5 cells after 96 hrs by MTT assay; type: cell-based; conditions: MRC5, 96 h; outline: as §2
[1] = target: DNA topoisomerase 2-alpha (Homo sapiens) (UniProt P11388); test: Inhibition of DNA topoisomerase 2-mediated negatively supercoiled pBR322 relaxation
Sequence of DNA topoisomerase 2-alpha (Homo sapiens) (P11388 whole entry): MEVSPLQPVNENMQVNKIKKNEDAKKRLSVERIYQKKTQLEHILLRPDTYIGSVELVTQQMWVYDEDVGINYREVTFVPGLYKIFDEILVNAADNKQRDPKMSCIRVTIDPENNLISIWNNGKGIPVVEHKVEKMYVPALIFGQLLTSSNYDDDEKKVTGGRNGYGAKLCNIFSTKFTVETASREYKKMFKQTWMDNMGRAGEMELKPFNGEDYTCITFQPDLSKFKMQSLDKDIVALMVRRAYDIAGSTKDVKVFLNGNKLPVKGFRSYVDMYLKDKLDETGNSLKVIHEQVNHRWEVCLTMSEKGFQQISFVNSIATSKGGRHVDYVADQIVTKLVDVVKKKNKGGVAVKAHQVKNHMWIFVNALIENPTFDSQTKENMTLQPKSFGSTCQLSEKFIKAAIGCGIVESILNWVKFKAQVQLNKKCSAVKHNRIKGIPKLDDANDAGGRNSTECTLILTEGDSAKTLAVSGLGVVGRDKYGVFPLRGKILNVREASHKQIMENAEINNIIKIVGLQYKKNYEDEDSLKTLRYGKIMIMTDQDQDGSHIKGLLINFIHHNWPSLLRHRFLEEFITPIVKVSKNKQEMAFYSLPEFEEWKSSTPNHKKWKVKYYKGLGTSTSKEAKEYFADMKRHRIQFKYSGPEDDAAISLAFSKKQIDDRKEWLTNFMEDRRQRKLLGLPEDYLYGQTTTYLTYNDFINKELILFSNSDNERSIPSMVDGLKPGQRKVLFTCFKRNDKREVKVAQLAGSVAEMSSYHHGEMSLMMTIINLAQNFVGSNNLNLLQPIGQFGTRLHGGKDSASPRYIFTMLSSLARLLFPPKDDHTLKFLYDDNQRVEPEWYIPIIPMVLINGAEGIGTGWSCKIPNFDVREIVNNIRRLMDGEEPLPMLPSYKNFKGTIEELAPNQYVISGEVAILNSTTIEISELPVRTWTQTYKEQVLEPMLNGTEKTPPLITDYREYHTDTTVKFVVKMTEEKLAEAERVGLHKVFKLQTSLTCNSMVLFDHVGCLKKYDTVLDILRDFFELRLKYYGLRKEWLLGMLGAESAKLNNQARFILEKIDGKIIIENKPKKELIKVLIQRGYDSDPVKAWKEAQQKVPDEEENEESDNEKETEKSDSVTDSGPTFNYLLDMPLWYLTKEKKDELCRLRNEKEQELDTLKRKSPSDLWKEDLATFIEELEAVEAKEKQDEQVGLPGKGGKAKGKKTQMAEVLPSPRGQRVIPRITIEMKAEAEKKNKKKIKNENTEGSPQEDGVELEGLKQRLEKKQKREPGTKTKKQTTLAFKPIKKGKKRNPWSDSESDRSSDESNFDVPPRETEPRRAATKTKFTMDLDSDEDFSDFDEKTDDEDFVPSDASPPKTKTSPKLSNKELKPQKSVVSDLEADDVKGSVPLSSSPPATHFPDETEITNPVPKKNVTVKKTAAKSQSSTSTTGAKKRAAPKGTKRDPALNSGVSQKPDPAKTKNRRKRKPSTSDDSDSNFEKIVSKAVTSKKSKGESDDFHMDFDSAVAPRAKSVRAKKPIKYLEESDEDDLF

Row | Compound | IC50 (ACHN) [nM] | IC50 (HeLa) [nM] | IC50 (CCRF-CEM) [nM] | IC50 (HT-29; Homo sapiens, HT-29, 96 h) [nM] | IC50 (MCF7) [nM] | IC50 (CCRF-SB) [nM] | Activity [1] | IC50 (HT-29; ht-29) [nM] | IC50 (MT4; Homo sapiens, MT4, 96 h) [nM] | IC50 (XF498) [nM] | IC50 (SF-268) [nM] | IC50 (MRC5) [nM] | IC50 (MT4; mt4) [nM]
1 | Cc1ccc(N2NC(=O)NC3(CSC4=C3C(=O)c3ncccc3C4=O)C2=O)cc1 (racemic) | 500 | 210 | 70 | 200 | 410 | 37 | – | – | 100 | 3800 | 2100 | – | –
2 | O=C1NN(c2ccc([N+](=O)[O-])cc2)C(=O)C2(CSC3=C2C(=O)c2ncccc2C3=O)N1 (racemic) | 650 | 610 | 2 | 1010 | 550 | 2 | – | – | 5 | 4800 | 3550 | – | –
3 | O=C1C2=C(C(=O)c3ncccc31)C1(CS2)NC(=O)N(c2ccc([N+](=O)[O-])cc2)C1=O (racemic) | 100 | 100 | 1 | 250 | 350 | 2 | – | – | 8 | 1030 | 1520 | – | –
4 | O=C1NC(=O)C2(CSC3=C2C(=O)c2ncccc2C3=O)N1 (racemic) | 80 | 150 | 120 | – | 120 | 150 | – | – | – | 3120 | 3100 | – | –
5 | CN(C)c1ccc(N2C(=O)NC3(CSC4=C3C(=O)c3ncccc3C4=O)C2=O)cc1 (racemic) | 90 | 10 | 1 | 20 | 10 | 1 | Dose-dependent effect | – | 15 | 800 | 950 | 1000 | –
6 | O=C1NNC(=O)C2(CSC3=C2C(=O)c2ncccc2C3=O)N1 (racemic) | 1050 | 980 | 450 | – | 1250 | 48 | – | – | – | 5000 | 4820 | – | –
7 | COc1ccc(N2C(=O)NC3(CSC4=C3C(=O)c3ncccc3C4=O)C2=O)cc1 (racemic) | 50 | 1 | 50 | 2 | 50 | 10 | – | – | 70 | 650 | 650 | – | –
8 | O=C1NC(=O)C2(CSC3=C2C(=O)c2ncccc2C3=O)N1 (single isomer, unassigned; (+)) | – | – | – | 190 | – | – | – | – | 130 | – | – | – | –
9 | O=C1NNC(=O)C2(CSC3=C2C(=O)c2ncccc2C3=O)N1 (single isomer, unassigned; (-)) | – | – | – | – | – | – | – | 1600 | – | – | – | – | 500
10 | COc1cc([C@@H]2c3cc4c(cc3[C@@H](O[C@@H]3O[C@@H]5CO[C@@H](C)O[C@H]5[C@H](O)[C@H]3O)[C@H]3COC(=O)[C@H]23)OCO4)cc(OC)c1O [ETOPOSIDE] | 2150 | 3000 | 1200 | 2500 | 1000 | 100 | – | – | 1250 | 3450 | 3250 | 3900 | –

Now from value to compound, other results behind:

Row | IC50 (ACHN) [nM] | IC50 (HeLa) [nM] | IC50 (CCRF-CEM) [nM] | IC50 (HT-29; Homo sapiens, HT-29, 96 h) [nM] | IC50 (MCF7) [nM] | IC50 (CCRF-SB) [nM] | Activity [1] | IC50 (HT-29; ht-29) [nM] | Compound | IC50 (MT4; Homo sapiens, MT4, 96 h) [nM] | IC50 (XF498) [nM] | IC50 (SF-268) [nM] | IC50 (MRC5) [nM] | IC50 (MT4; mt4) [nM]
11 | 50 | 90 | 150 | 50 | 70 | 190 | – | – | CCCCc1ccc(N2C(=O)NC3(CSC4=C3C(=O)c3ncccc3C4=O)C2=O)cc1 (racemic) | 200 | 950 | 400 | – | –
12 | 150 | 100 | 200 | 150 | 130 | 200 | – | – | CC(C)(C)c1ccc(N2C(=O)NC3(CSC4=C3C(=O)c3ncccc3C4=O)C2=O)cc1 (racemic) | 200 | 850 | 500 | – | –
13 | 940 | 210 | 90 | 550 | 150 | 39 | – | – | O=C1NN(c2ccccc2)C(=O)C2(CSC3=C2C(=O)c2ncccc2C3=O)N1 (racemic) | 150 | 4550 | 2200 | – | –
14 | 360 | 150 | 50 | 220 | 110 | 51 | – | – | O=C1NN(c2ccc(Cl)cc2)C(=O)C2(CSC3=C2C(=O)c2ncccc2C3=O)N1 (racemic) | 150 | 2500 | 2000 | – | –
15 | 4 | 2 | 10 | 2 | 4 | 10 | Dose-dependent effect | – | O=C1C2=C(C(=O)c3ncccc31)C1(CS2)NC(=O)N(c2ccc(Cl)cc2)C1=O (racemic) | 10 | 590 | 580 | 800 | –
16 | 20 | 50 | 20 | 50 | 30 | 9 | – | – | CCN(CC)c1ccc(N2C(=O)NC3(CSC4=C3C(=O)c3ncccc3C4=O)C2=O)cc1 (racemic) | 8 | 730 | 960 | – | –
17 | 140 | 200 | 600 | 750 | 750 | 650 | – | – | O=C1C2=C(C(=O)c3ncccc31)C1(CS2)NC(=O)N(c2ccc(N3CCOCC3)cc2)C1=O (racemic) | 800 | 1700 | 1980 | – | –
18 | 12 | 2 | 20 | 1 | 2 | 20 | – | – | Cc1ccc(N2C(=O)NC3(CSC4=C3C(=O)c3ncccc3C4=O)C2=O)cc1 (racemic) | 27 | 1350 | 660 | – | –
19 | 430 | 150 | 35 | 650 | 230 | 35 | – | – | COc1ccc(N2NC(=O)NC3(CSC4=C3C(=O)c3ncccc3C4=O)C2=O)cc1 (racemic) | 80 | 3800 | 2850 | – | –
20 | 250 | 200 | 250 | 250 | 250 | 150 | – | – | CCCCCc1ccc(N2C(=O)NC3(CSC4=C3C(=O)c3ncccc3C4=O)C2=O)cc1 (racemic) | 190 | 830 | 520 | – | –
21 | 80 | 10 | 2 | 2 | 10 | 1 | – | – | O=C1C2=C(C(=O)c3ncccc31)C1(CS2)NC(=O)N(c2ccncc2)C1=O (racemic) | 3 | 1120 | 1100 | – | –
22 | 5 | 5 | 10 | 1 | 50 | 10 | – | – | CCc1ccc(N2C(=O)NC3(CSC4=C3C(=O)c3ncccc3C4=O)C2=O)cc1 (racemic) | 1 | 1200 | 450 | – | –
23 | 21 | 3 | 10 | 2 | 1 | 30 | – | – | O=C1C2=C(C(=O)c3ncccc31)C1(CS2)NC(=O)N(c2ccccc2)C1=O (racemic) | 25 | 1510 | 1700 | – | –
24 | – | – | – | 1580 | – | – | – | – | O=C1NNC(=O)C2(CSC3=C2C(=O)c2ncccc2C3=O)N1 (stereo in doubt; (+)-3) | 550 | – | – | – | –
25 | – | – | – | – | – | – | – | 180 | O=C1NC(=O)C2(CSC3=C2C(=O)c2ncccc2C3=O)N1 (stereo in doubt; (-)-2) | – | – | – | – | 120
